From publication PMC12800297 (Communications Chemistry, 2025)
pEC50, pIC50: −log10 of the molar value. “Also recorded” adds a separate entry of the source. Each block holds one molecule with its values, some of them ahead of it.

Key:
[1] = test system: A2AR (thermostabilized A2AR-BRIL); assay: MIDAS equilibrium dialysis with LC-MS metabolite screen; assay type: binding, human; conditions: p < 0.05, Supplementary Fig. 2a
[2] = test system: A2AR V84 to alanine; conditions: V84 mutated to alanine; cited from earlier work
[3] = test system: A2AR H278 to alanine; conditions: H278 mutated to alanine; cited from earlier work
[4] = molecular target: A2AR-ΔCTD (Homo sapiens, UniProt P29274, N154A); assay: Competition fluorescence polarization; assay type: binding
Method in brief: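 Receptor was preincubated with metabolite for 10 min, then mixed with fluorescent NECA (10 nM final) for 10 min at room temperature with gentle shaking. Fluorescence polarization was read.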

[5] = molecular target: T1, A2AR (Homo sapiens, UniProt P29274, N154A); assay: GTP hydrolysis assay; assay type: biochemical; conditions: for agonist efficacy: GTP hydrolysis assay; for fold decrease/reduction in potency compared to adenosine: GTP hydrolysis assay EC50 values; for Activation screen: metabolites at 10 μM, replicates
[6] = test system: HEK293 cells stably expressing A2AR; assay: HTRF cAMP detection assay, agonist activation; assay type: cell-based, human
[7] = molecular target: T1, A2AR; assay: Differential scanning fluorimetry; assay type: binding; conditions: dose-response DSF
[8] = molecular target: T1, A2AR; assay: GTP hydrolysis assay; assay type: biochemical; conditions: for Inhibition screen: metabolites at 100 μM, with adenosine, replicates, 100 µM
[9] = test system: HEK293 cells stably expressing A2AR; assay: HTRF cAMP detection assay, inhibition of adenosine-induced cAMP production; assay type: cell-based, human; conditions: for inhibition of adenosine-induced cAMP production: concentration-dependent assay
[10] = molecular target: A2AR H75A (Homo sapiens, UniProt P29274, H75A/N154A); assay: GTP hydrolysis inhibition comparison, A2AR mutant; assay type: biochemical; conditions: 20 µM PGD2, Supplementary Fig. 10
[11] = molecular target: A2AR Q163E/H75A (Homo sapiens, UniProt P29274, H75A/N154A/Q163E); assay: GTP hydrolysis inhibition comparison, A2AR mutant; assay type: biochemical; conditions: 20 µM PGD2, Supplementary Fig. 10
[12] = molecular target: A2AR K233A (Homo sapiens, UniProt P29274, K233A/N154A); assay: GTP hydrolysis inhibition comparison, A2AR mutant; assay type: biochemical; conditions: 20 µM PGD2, Supplementary Fig. 10
Chain of A2AR K233A (P29274 8-316 N154A/K233A): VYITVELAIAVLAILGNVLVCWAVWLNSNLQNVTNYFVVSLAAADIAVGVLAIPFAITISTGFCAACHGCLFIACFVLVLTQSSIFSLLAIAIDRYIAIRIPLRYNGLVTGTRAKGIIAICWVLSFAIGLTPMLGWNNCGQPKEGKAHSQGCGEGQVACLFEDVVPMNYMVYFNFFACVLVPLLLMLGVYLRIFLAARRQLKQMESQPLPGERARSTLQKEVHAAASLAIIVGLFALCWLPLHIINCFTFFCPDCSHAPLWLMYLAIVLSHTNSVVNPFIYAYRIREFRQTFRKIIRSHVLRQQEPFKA

Chain of A2AR-ΔCTD (P29274 8-316 N154A): as the sequence (P29274 8-316 N154A/K233A) above, with A226K counted along it
T1 sequence (P29274 8-316 N154A): as the sequence (P29274 8-316 N154A/K233A) above, with A226K counted along it
Chain of A2AR H75A (P29274 8-316 H75A/N154A): as the sequence (P29274 8-316 N154A/K233A) above, with H68A, A226K counted along it
Chain of A2AR Q163E/H75A (P29274 8-316 H75A/N154A/Q163E): as the sequence (P29274 8-316 N154A/K233A) above, with H68A, Q156E, A226K counted along it

Structure (SMILES): Nc1ncnc2[nH]cnc12 [Adenine]
MIDAS enrichment, statistical significance [1]: significantly enriched

Structure (SMILES): CCNC(=O)[C@H]1O[C@@H](n2cnc3c(N)nc(NCCc4ccc(CCC(=O)O)cc4)nc32)[C@H](O)[C@@H]1O [CGS21680]
reduction in binding [2]: > 98%
reduction in binding [3]: > 98%

Structure (SMILES): CN(C)c1ncnc2nc[nH]c12 [DMAP, dimethylaminopurine]
MIDAS enrichment, statistical significance [1]: significantly enriched

Structure (SMILES): CCCCC[C@H](O)/C=C/[C@H]1C(=O)C[C@H](O)[C@@H]1C/C=C\CCCC(=O)O [PGD2, prostaglandin D2]
MIDAS enrichment, statistical significance [1]: significantly enriched
effect on melting temperature (Tm) of A2AR [7]: concentration-dependent increase in the melting temperature (Tm)
effect on affinity of fluorescently labeled NECA to A2AR ([4]; 500 µM prostaglandin): none of the three prostaglandins – PGI2, PGE2, and PGD2 were able to displace a fluorescently-labeled orthosteric ligand
inhibition of A2AR in competition activity assay ([8]; 500 μM PGD2, saturating adenosine up to 100 µM): sustained inhibition; also recorded: near-complete inhibition
pIC50 ([8]; IC50, dose-response assay, Supplementary Fig. 5a): 3.74
Inhibition screen [8]: completely inhibiting A2AR activity
fold increase in the IC50 in cell-based assay relative to protein-based assay ([9]; HTRF cAMP vs GTP hydrolysis): approximately 8 fold
inhibition of adenosine-induced cAMP production [9]: near-complete inhibition
change of PGD2-mediated inhibition by mutation [10]: comparatively no effect
change of PGD2-mediated inhibition by mutation [11]: minor reduction of inhibition
change of PGD2-mediated inhibition by mutation [12]: no change

Second part, led by results:

effect on affinity of fluorescently labeled NECA to A2AR ([4]; 100 µM SAH or DA): reduced the affinity of NECA
pEC50 [5]: 4.82
agonist efficacy [5]: full agonists
fold decrease/reduction in potency compared to adenosine [5]: > 800 fold
Structure (SMILES): Nc1ncnc2c1ncn2[C@H]1C[C@H](O)[C@@H](CO)O1 [DA, 2’-deoxyadenosine]
MIDAS enrichment, statistical significance [1]: did not meet the statistical significance threshold
Activation screen [5]: activated A2AR; also recorded: sub-maximal activation
A2AR activation in HEK293 cells ([6]; cell-based cAMP detection assay, Supplementary Fig. 12c): required millimolar concentrations for activation

Inhibition screen [8]: no effect
Structure (SMILES): CCCCC[C@H](O)/C=C/[C@H]1[C@H](O)CC(=O)[C@@H]1C/C=C\CCCC(=O)O [PGE2]
MIDAS enrichment, statistical significance [1]: significantly enriched
effect on affinity of fluorescently labeled NECA to A2AR ([4]; 500 µM prostaglandin): none of the three prostaglandins – PGI2, PGE2, and PGD2 were able to displace a fluorescently-labeled orthosteric ligand
inhibition of adenosine-induced cAMP production [9]: no significant effect

Inhibition screen [8]: no effect
Structure (SMILES): CCCCC[C@H](O)/C=C/[C@@H]1[C@H]2C/C(=C/CCCC(=O)O)O[C@H]2C[C@H]1O [PGI2]
MIDAS enrichment, statistical significance [1]: significantly enriched
effect on affinity of fluorescently labeled NECA to A2AR ([4]; 500 µM prostaglandin): none of the three prostaglandins – PGI2, PGE2, and PGD2 were able to displace a fluorescently-labeled orthosteric ligand

effect on affinity of fluorescently labeled NECA to A2AR ([4]; 100 µM SAH or DA): reduced the affinity of NECA
pEC50 [5]: 5.30
agonist efficacy [5]: full agonists
fold decrease/reduction in potency compared to adenosine [5]: > 250 fold
Structure (SMILES): Nc1ncnc2c1ncn2[C@@H]1O[C@H](CSCC[C@H](N)C(=O)O)[C@@H](O)[C@H]1O [SAH, S-adenosyl-L-homocysteine]
MIDAS enrichment, statistical significance [1]: did not meet the statistical significance threshold
Activation screen [5]: activated A2AR; also recorded: sub-maximal activation
pEC50 ([6]; Homo sapiens, HEK293): ~5.30
